Laboratory results: ChEMBL document CHEMBL3124806, “Imidazopyridine-fused [1,3]-diazepinones: synthesis and antiproliferative activity” (Eur J Med Chem, 2014)

What was measured:
Assay type in all cases: functional
[1] = system: HT-29; assay: Cytotoxicity against human HT-29 cells assessed as cell growth at 10 uM after 48 hrs by SRB assay relative to untreated control; conditions: HT-29, 48 h, read-out: Activity
How it was run: (§1)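 NCI-60 panel screen at a single concentration of 10 μM with 48 h incubation. Cell density measured by sulforhodamine B protein-binding dye and read spectrophotometrically. Growth expressed as percent of untreated control cells.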

[2] = system: IGROV-1; assay: Cytotoxicity against human IGROV1 cells assessed as cell growth at 10 uM after 48 hrs by SRB assay relative to untreated control; conditions: IGROV-1, 48 h, read-out: Activity; how it was run: as §1
[3] = system: SK-OV-3; assay: Cytotoxicity against human SKOV3 cells assessed as cell growth at 10 uM after 48 hrs by SRB assay relative to untreated control; conditions: SK-OV-3, 48 h, read-out: Activity
How it was run: (§2)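 NCI-60 single-dose screen. Compounds were added to the cultures at 10 μM and incubated for 48 h. The end point was sulforhodamine B protein staining read spectrophotometrically. Growth is reported as percent of untreated control cells.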

[4] = system: K562; assay: Cytotoxicity against human K562 cells assessed as cell growth at 10 uM after 48 hrs by SRB assay relative to untreated control; conditions: K562, 48 h, read-out: Activity; how it was run: as §1
[5] = system: MOLT-4; assay: Cytotoxicity against human MOLT4 cells assessed as cell growth at 10 uM after 48 hrs by SRB assay relative to untreated control; conditions: MOLT-4, 48 h, read-out: Activity
How it was run: (§3)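 NCI-60 one-dose screen: each agent added at 10 µM, cultures incubated 48 h. Endpoint by sulforhodamine B protein-binding dye read spectrophotometrically; growth expressed as percent of untreated control cells.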

[6] = system: SF-539; assay: Cytotoxicity against human SF539 cells assessed as cell growth at 10 uM after 48 hrs by SRB assay relative to untreated control; conditions: SF-539, 48 h, read-out: Activity; how it was run: as §3
[7] = system: MDA-MB-435; assay: Cytotoxicity against human MDA-MB-435 cells assessed as cell growth at 10 uM after 48 hrs by SRB assay relative to untreated control; conditions: MDA-MB-435, 48 h, read-out: Activity; how it was run: as §3
[8] = system: U-251; assay: Cytotoxicity against human U251 cells assessed as cell growth at 10 uM after 48 hrs by SRB assay relative to untreated control; conditions: U-251, 48 h, read-out: Activity; how it was run: as §2
[9] = system: TK-10; assay: Cytotoxicity against human TK10 cells assessed as cell growth at 10 uM after 48 hrs by SRB assay relative to untreated control; conditions: TK-10, 48 h, read-out: Activity; how it was run: as §2
[10] = system: SW-620; assay: Cytotoxicity against human SW620 cells assessed as cell growth at 10 uM after 48 hrs by SRB assay relative to untreated control; conditions: SW-620, 48 h, read-out: Activity; how it was run: as §2
[11] = system: ACHN; assay: Cytotoxicity against human ACHN cells assessed as cell growth at 10 uM after 48 hrs by SRB assay relative to untreated control; conditions: read-out: Activity; how it was run: as §1
[12] = system: SNB-19; assay: Cytotoxicity against human SNB19 cells assessed as cell growth at 10 uM after 48 hrs by SRB assay relative to untreated control; conditions: SNB-19, 48 h, read-out: Activity; how it was run: as §2
[13] = system: NCI-H322M; assay: Cytotoxicity against human NCI-H322M cells assessed as cell growth at 10 uM after 48 hrs by SRB assay relative to untreated control; conditions: read-out: Activity; how it was run: as §3
[14] = Cytotoxicity against human UO31 cells assessed as cell growth at 10 uM after 48 hrs by SRB assay relative to untreated control; conditions: UO-31, 48 h, read-out: Activity; how it was run: as §2
[15] = system: SF-295; assay: Cytotoxicity against human SF295 cells assessed as cell growth at 10 uM after 48 hrs by SRB assay relative to untreated control; conditions: SF-295, 48 h, read-out: Activity; how it was run: as §3
[16] = system: OVCAR-8; assay: Cytotoxicity against human OVCAR8 cells assessed as cell growth at 10 uM after 48 hrs by SRB assay relative to untreated control; conditions: OVCAR-8, 48 h, read-out: Activity; how it was run: as §3
[17] = system: T47D; assay: Cytotoxicity against human T47D cells assessed as cell growth at 10 uM after 48 hrs by SRB assay relative to untreated control; conditions: read-out: Activity; how it was run: as §2
[18] = system: RPMI-8226; assay: Cytotoxicity against human RPMI8226 cells assessed as cell growth at 10 uM after 48 hrs by SRB assay relative to untreated control; conditions: RPMI-8226, 48 h, read-out: Activity; how it was run: as §3
[19] = system: HOP-92; assay: Cytotoxicity against human HOP92 cells assessed as cell growth at 10 uM after 48 hrs by SRB assay relative to untreated control; conditions: HOP-92, 48 h, read-out: Activity; how it was run: as §1
[20] = system: LOX IMVI; assay: Cytotoxicity against human LOXIMVI cells assessed as cell growth at 10 uM after 48 hrs by SRB assay relative to untreated control; conditions: read-out: Activity; how it was run: as §1
[21] = system: BT-549; assay: Cytotoxicity against human BT549 cells assessed as cell growth at 10 uM after 48 hrs by SRB assay relative to untreated control; conditions: BT-549, 48 h, read-out: Activity; how it was run: as §1
[22] = system: M14; assay: Cytotoxicity against human M14 cells assessed as cell growth at 10 uM after 48 hrs by SRB assay relative to untreated control; conditions: M14, 48 h, read-out: Activity; how it was run: as §1
[23] = system: HCT-15; assay: Cytotoxicity against human HCT15 cells assessed as cell growth at 10 uM after 48 hrs by SRB assay relative to untreated control; conditions: HCT-15, 48 h, read-out: Activity; how it was run: as §1
[24] = system: NCI-H226; assay: Cytotoxicity against human NCI-H226 cells assessed as cell growth at 10 uM after 48 hrs by SRB assay relative to untreated control; conditions: NCI-H226, 48 h, read-out: Activity; how it was run: as §3
[25] = system: CCRF-CEM; assay: Cytotoxicity against human CCRF-CEM cells assessed as cell growth at 10 uM after 48 hrs by SRB assay relative to untreated control; conditions: read-out: Activity; how it was run: as §1
[26] = Cytotoxicity against human UACC257 cells assessed as cell growth at 10 uM after 48 hrs by SRB assay relative to untreated control; conditions: UACC-257, 48 h, read-out: Activity; how it was run: as §2
[27] = system: OVCAR-3; assay: Cytotoxicity against human OVCAR3 cells assessed as cell growth at 10 uM after 48 hrs by SRB assay relative to untreated control; conditions: OVCAR-3, 48 h, read-out: Activity; how it was run: as §3
[28] = system: 786-0; assay: Cytotoxicity against human […] cells assessed as cell growth at 10 uM after 48 hrs by SRB assay relative to untreated control; conditions: 786-0, 48 h, read-out: Activity; how it was run: as §1
[29] = system: Malme-3M; assay: Cytotoxicity against human MALME-3M cells assessed as cell growth at 10 uM after 48 hrs by SRB assay relative to untreated control; conditions: read-out: Activity; how it was run: as §1
[30] = system: SF-268; assay: Cytotoxicity against human SF268 cells assessed as cell growth at 10 uM after 48 hrs by SRB assay relative to untreated control; conditions: SF-268, 48 h, read-out: Activity; how it was run: as §3
[31] = system: MCF7; assay: Cytotoxicity against human MCF7 cells assessed as cell growth at 10 uM after 48 hrs by SRB assay relative to untreated control; conditions: MCF7, 48 h, read-out: Activity; how it was run: as §1
[32] = system: CAKI-1; assay: Cytotoxicity against human Caki1 cells assessed as cell growth at 10 uM after 48 hrs by SRB assay relative to untreated control; conditions: CAKI-1, 48 h, read-out: Activity; how it was run: as §1

Row | SMILES | growth at 10 µM [1] | growth at 10 µM [2] | growth at 10 µM [3] | growth at 10 µM [4] | growth at 10 µM [5] | growth at 10 µM [6] | growth at 10 µM [7] | growth at 10 µM [8] | growth at 10 µM [9] | growth at 10 µM [10] | growth at 10 µM [11] | growth at 10 µM [12] | growth at 10 µM [13] | growth at 10 µM [14] | growth at 10 µM [15] | growth at 10 µM [16] | growth at 10 µM [17] | growth at 10 µM [18] | growth at 10 µM [19] | growth at 10 µM [20] | also measured
1 | Cc1ccc(C2=Nc3nc4ccccn4c3C(=O)[C@@H]3CCCN23)cc1 | 101% | 99.7% | 106% | 104% | 92.4% | 92.5% | 91.1% | 99.1% | 110% | 101% | 93.9% | 92.2% | 104% | 80.3% | 96.7% | 98.1% | 89.8% | 105% | 78.3% | 87.4% | growth at 10 µM [21]: 94.2%; growth at 10 µM [22]: 94.8%; growth at 10 µM [23]: 95.3%; growth at 10 µM [24]: 86.5%; growth at 10 µM [25]: 50.2%; growth at 10 µM [26]: 98.8%; growth at 10 µM [27]: 96.7%; growth at 10 µM [28]: 98.1%; growth at 10 µM [29]: 102%; growth at 10 µM [30]: 88%; growth at 10 µM [31]: 89%; growth at 10 µM [32]: 91.8%
2 | Cc1ccc(C2=Nc3nc4ccccn4c3C(=O)[C@H](C)N2)cc1 | 82.8% | 70.9% | 90.2% | 47.1% | 75.9% | 90% | 25.7% | 95.5% | 96% | 82.3% | 81% | 95.5% | 81.7% | 45.9% | 87.4% | 93.8% | 103% | 88.6% | 66.3% | 88.6% | growth at 10 µM [21]: 85.7%; growth at 10 µM [22]: 87%; growth at 10 µM [23]: 71.9%; growth at 10 µM [24]: 80.5%; growth at 10 µM [25]: 85.2%; growth at 10 µM [26]: 90.3%; growth at 10 µM [27]: 90.4%; growth at 10 µM [28]: 98.4%; growth at 10 µM [29]: 82.6%; growth at 10 µM [30]: 99.7%; growth at 10 µM [31]: 71.2%; growth at 10 µM [32]: 86.1%
